Measurements taken from ChEMBL document CHEMBL1149642, “Molecular design of anti-MRSA agents based on the anacardic acid scaffold” (2007).
Values after ≈ are worked out from the molar mass of the structure shown. Active and inactive are the calls of the source. The rule behind the calls is not given here.

Assays:
Staphylococcus aureus = experiment: Antibacterial activity against methicillin-resistant Staphylococcus aureus ATCC 33592 by broth dilution method; assay type: functional
How it was run: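 Two-fold serial broth dilution in NYG broth (0.8% nutrient broth, 0.5% yeast extract, 0.1% glucose). Compound dilutions made in DMF and added 1:100 to broth. Inoculum was an overnight culture added at 1:100. Incubated at 37 °C for 48 h. MIC taken as the lowest concentration with no visible growth. Top concentration tested was 200 (solubility limit).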

Escherichia coli = experiment: Antibacterial activity against Escherichia coli ATCC 9637; assay type: functional, organism-based
How it was run: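 Two-fold serial broth dilution in NYG broth (0.8% nutrient broth, 0.5% yeast extract, 0.1% glucose); compound dilutions in DMF, 30 µL added to 3 mL broth, inoculated with 30 µL overnight culture; 37 °C, 48 h; MIC = lowest concentration with no visible growth; top concentration 200 µg/mL (solubility-limited).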

| Structure (SMILES) | MIC (Staphylococcus aureus) [µg/mL] | Activity (Escherichia coli) | Activity (Staphylococcus aureus) |
| --- | --- | --- | --- |
| O=C(O)c1c(O)cccc1CC1CCCCCCC1 | 12.5 (≈ 47.6 µM) | inactive |  |
| O=C(O)c1c(O)cccc1CCc1ccc(O)c(O)c1 | 100 (≈ 365 µM) | inactive |  |
| O=C(O)c1c(O)cccc1CC1CCCCC1 | 25 (≈ 107 µM) | inactive |  |
| O=C(O)c1c(O)cccc1CC1CCCCCCCCCCC1 | 0.39 (≈ 1.22 µM) | inactive |  |
| C=CC/C=C\C/C=C\CCCCCCCc1cccc(O)c1C(=O)OC | > 800 | inactive |  |
| O=C(O)c1c(O)cccc1CCc1cc(O)ccc1O | 100 (≈ 365 µM) | inactive |  |
| O=C(O)c1c(O)cccc1CC1CCCC1 | 100 (≈ 454 µM) | inactive |  |
| CCCCC(C)Cc1cccc(O)c1C(=O)O (configuration not stated) | 50 (≈ 212 µM) | inactive |  |
| CCCCCCCCCOC(=O)c1ccccc1O |  |  | inactive |
| O=C(O)c1c(O)cccc1CCc1ccc(O)cc1 | 50 (≈ 194 µM) | inactive |  |
| CCCCCC(CC)Cc1cccc(O)c1C(=O)O (configuration not stated) | 6.25 (≈ 23.6 µM) | inactive |  |
| O=C(O)c1c(O)cccc1CCc1ccc(O)cc1O | > 200 | inactive |  |
| O=C(O)c1c(O)cccc1CCCCc1ccccc1 | 25 (≈ 92.5 µM) | inactive |  |
| O=C(O)c1c(O)cccc1CCC1CCCCC1 | 12.5 (≈ 50.3 µM) | inactive |  |
| C=CC/C=C\C/C=C\CCCCCCCc1cccc(OC(C)=O)c1C(=O)O | > 800 | inactive |  |
| CC(C)CCCC(C)CCCc1cccc(O)c1C(=O)O (configuration not stated) | 0.39 (≈ 1.33 µM) | inactive |  |
| O=C(O)c1c(O)cccc1CCc1ccccc1 | 100 (≈ 413 µM) | inactive |  |
| CCCCCC/C=C/CCCCCCCc1cccc(O)c1C(=O)O | 6.25 (≈ 18 µM) | inactive |  |
| O=C(O)c1c(O)cccc1CCc1cc(O)c(O)cc1O | > 200 | inactive |  |
